The text below walks through data of ChEMBL document CHEMBL2034972, “Synthesis, biological evaluation, and structure-activity relationships of N-benzoyl-2-hydroxybenzamides as agents active against P. falciparum (K1 strain), Trypanosomes, and Leishmania” (J Med Chem, 2012).

Each structure is given as a SMILES string. In brackets after ≈: the same amount, converted by molar mass.

Data set [1] has as its system L6. Kind of data set: Cytotoxicity against rat L6 cells after 72 hrs by alamar blue assay. The following applies: L6, 72 h. Format: cell-based. The procedure, abridged:
(§1)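 In vitro screens of parasites and host cells: T. b. rhodesiense STIB900 trypomastigotes, T. cruzi Tulahuen C4 intracellular amastigotes, L. donovani MHOM-ET-67/L82 axenic amastigotes, P. falciparum K1 erythrocytic stage, and L6 rat skeletal myoblasts […] for toxicity. […] Values are means of two independent determinations.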

In data set [2] the test system is Leishmania donovani. Kind of data set: Antileishmanial activity against axenic amastigote stage of Leishmania donovani […] after 72 hrs by alamar blue assay. Format: functional, organism-based. The following applies: MHOM/ET/67/L82, L6, 72 h. The method, boiled down:
(§2)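 In vitro screens of parasites and host cells: T. b. rhodesiense STIB900 trypomastigotes, T. cruzi Tulahuen C4 intracellular amastigotes, L. donovani MHOM-ET-67/L82 axenic amastigotes, P. falciparum K1 erythrocytic stage, and L6 rat skeletal myoblasts […] for toxicity. Values are means of two independent determinations.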

The test system of data set [3] is Trypanosoma cruzi. Briefly: Antitrypanosomal activity against intracellular amastigote stage of Trypanosoma cruzi Tulahuen C2C4 infected in rat L6 cells after 96 hrs by spectrophotometric analysis. The settings on record: Tulahuen C2C4, L6, 96 h. Format: functional, organism-based. The method, boiled down: as §2
A short description of data set [4]: Selectivity index, ratio of IC50 for rat L6 cells to IC50 for chloroquine and pyrimethamine-resistant Plasmodium falciparum K1. Format: toxicity, cell-based. The settings on record: read-out: Ratio IC50. The method, boiled down: (§3)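 Selectivity index is calculated as the L6 myoblast IC50 divided by the IC50 against the respective parasite. Both IC50s are in µg/mL and are means of two independent determinations.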

Data set [5] in a line: Selectivity index, ratio of IC50 for rat L6 cells to IC50 for trypomastigotes of Trypanosoma brucei rhodesiense STIB 900. Format: toxicity, cell-based. The following applies: read-out: Ratio IC50. The procedure, abridged: as §3
The test system of data set [6] is Trypanosoma brucei rhodesiense. Kind of data set: Antitrypanosomal activity against trypomastigotes of Trypanosoma brucei rhodesiense […] after 72 hrs by alamar blue assay. The format is functional, organism-based. The settings on record: STIB 900, L6, 72 h. The procedure, abridged: as §1
For data set [7], the system named is Plasmodium falciparum. Briefly: Antimalarial activity against chloroquine and pyrimethamine-resistant Plasmodium falciparum […] assessed as [3H]-hypoxanthine incorporation after 48 hrs by liquid scintillation counting. Format: functional, organism-based. The procedure, abridged:
as §1

Data set [8] in a line: Selectivity index, ratio of IC50 for rat L6 cells to IC50 for axenic amastigote stage of Leishmania donovani MHOM/ET/67/L82. The format is toxicity, cell-based. The settings on record: read-out: Ratio IC50. The method, boiled down:
as §3

Data set [9] is described as follows: Selectivity index, ratio of IC50 for rat L6 cells to IC50 for intracellular amastigote stage of Trypanosoma cruzi Tulahuen C2C4. The format is toxicity, cell-based. The following applies: read-out: Ratio IC50. The procedure, abridged: as §3

In the case of `O=C(NC(=O)c1ccccc1O)c1ccc2ccccc2c1`, the IC50 is 21 µg/mL (≈ 72.1 µM) in [1]; 1 µg/mL (≈ 3.43 µM) in [2]; 8.5 µg/mL (≈ 29.2 µM) in data set [3]; 26 µg/mL (≈ 89.3 µM) in data set [6]; 0.22 µg/mL (≈ 0.755 µM) in data set [7]. For the same compound, the selectivity ratio came to 94 in data set [4], 0.78 in data set [5], 20 in [8] and 2.4 in data set [9].

Take `COc1ccc2cc(C(=O)NC(=O)c3ccccc3O)ccc2c1`: the half-maximal inhibitory concentration (IC50) in data set [1] was 56 µg/mL (≈ 174 µM); in [2], 1.4 µg/mL (≈ 4.36 µM); in data set [3], 5.1 µg/mL (≈ 15.9 µM); in [6] it was 42 µg/mL (≈ 131 µM); in data set [7], 0.98 µg/mL (≈ 3.05 µM). Moreover, the selectivity ratio in data set [4] turned out to be 57; in data set [5] it was 1.3; in data set [8], 40; in [9], 11.

As to `O=C(NC(=O)c1ccccc1O)c1cccc(CCl)c1`, the IC50 stood at 1.8 µg/mL (≈ 6.21 µM) in data set [1]; 0.16 µg/mL (≈ 0.552 µM) in [2]; 17 µg/mL (≈ 58.7 µM) in data set [3]; 20 µg/mL (≈ 69 µM) in [6]; 4.4 µg/mL (≈ 15.2 µM) in data set [7]. Further, the selectivity ratio came to 0.4 in data set [4], 0.087 in data set [5], 11 in data set [8] and 0.1 in data set [9].

On to `O=C(NC(=O)c1ccc(Cl)cc1Cl)c1ccccc1O`, for which the IC50 is 62 µg/mL (≈ 200 µM) in data set [1]; 11 µg/mL (≈ 35.5 µM) in [2]; 58 µg/mL (≈ 187 µM) in [3]; more than 100 µg/mL in [6]; 14 µg/mL (≈ 45.1 µM) in data set [7]. Further, the selectivity ratio is 4.4 in data set [4], less than 0.62 in data set [5], 5.5 in [8] and 1.1 in data set [9].

For `O=C(NC(=O)c1ccccc1O)c1ccc2c(c1)OCO2`, the IC50 in [1] is 24 µg/mL (≈ 84.1 µM); in data set [2] it was more than 50 µg/mL; in [3] it was 27 µg/mL (≈ 94.7 µM); in data set [6], more than 50 µg/mL; in [7] it was 4.2 µg/mL (≈ 14.7 µM). Moreover, the selectivity ratio is 5.6 in [4], less than 0.47 in data set [5], less than 0.47 in [8] and 0.86 in data set [9].

Consider `COc1cc(C(=O)NC(=O)c2ccccc2O)cc(OC)c1OC`, for which the IC50 in data set [1] was determined as 21 µg/mL (≈ 63.4 µM); in data set [2], 3.2 µg/mL (≈ 9.66 µM); in data set [3], 40 µg/mL (≈ 121 µM); in data set [6], 79 µg/mL (≈ 238 µM); in data set [7] it was 0.78 µg/mL (≈ 2.35 µM). Besides, the selectivity ratio was determined as 26 in data set [4], 0.26 in data set [5], 6.5 in data set [8] and 0.51 in [9].

`O=C(NC(=O)C1CCCCC1)c1ccccc1O`: the 50% inhibitory concentration (IC50) was 55 µg/mL (≈ 222 µM) in [1]; 6 µg/mL (≈ 24.3 µM) in data set [2]; 16 µg/mL (≈ 64.7 µM) in data set [3]; more than 100 µg/mL in data set [6]; 13 µg/mL (≈ 52.6 µM) in data set [7]. Further, the selectivity ratio is 4.4 in data set [4], less than 0.55 in data set [5], 9.2 in [8] and 3.4 in data set [9].

For the compound `Cc1occc1C(=O)NC(=O)c1ccccc1O`, the IC50 in data set [1] came to 16 µg/mL (≈ 65.2 µM); in [2], 2 µg/mL (≈ 8.16 µM); in [3], 36 µg/mL (≈ 147 µM); in data set [6] it was 48 µg/mL (≈ 196 µM); in data set [7], 4.7 µg/mL (≈ 19.2 µM). Further, the selectivity ratio is 3.4 in [4], 0.33 in data set [5], 7.8 in data set [8] and 0.44 in data set [9].

For `O=C(NC(=O)c1ccccc1O)c1ccccc1O`, the concentration for half-maximal inhibition (IC50) is 39 µg/mL (≈ 152 µM) in data set [1]; 1.9 µg/mL (≈ 7.39 µM) in data set [2]; 14 µg/mL (≈ 54.4 µM) in [3]; 62 µg/mL (≈ 241 µM) in data set [6]; 1.1 µg/mL (≈ 4.28 µM) in data set [7]. In addition, the selectivity ratio in [4] turned out to be 36; in data set [5], 0.63; in data set [8] it was 21; in data set [9] it was 2.8.
